Assay results from ChEMBL document CHEMBL3784921, “Mimicking of Arginine by Functionalized N(ω)-Carbamoylated Arginine As a New Broadly Applicable Approach to Labeled Bioactive Peptides: High Affinity Angiotensin, Neuropeptide Y, Neuropeptide FF, and Neurotensin Receptor Ligands As Examples” (J Med Chem, 2016).
pEC50, pIC50, pKi: −log10 of the molar value. *1 amine or outer side, *2 acyl side, *3 side chain or, on linkers, in order; H or OH if unused. Where a SMILES comes first, the peptide text is derived from it. Bridges are numbered along the chain shown (N, C = ends). Roman numbers before positions name the chains, in order. [ ]: non-standard residue; d: D form. X1 = CCC(=O)NCCCCNC(=O)/N=C(\N)NCCC[C@H](N[*:1])C(=O)[*:2]; X6 = CCC(=O)NCCCCNC(=O)/N=C(/N)NCCC[C@H](N[*:1])C(=O)[*:2]; X3 = NCCOCCOCCNC(=O)/N=C(\N)NCCC[C@H](N[*:1])C(=O)[*:2]; X4 = NCCOCCOCCNC(=O)/N=C(/N)NCCC[C@H](N[*:1])C(=O)[*:2]; X2 = NCCCCNC(=O)/N=C(\N)NCCC[C@H](N[*:1])C(=O)[*:2]; X7 = NCCCCNC(=O)/N=C(/N)NCCC[C@H](N[*:1])C(=O)[*:2]; Suberoyl = O=C(CCCCCCC(=O)[*:2])[*:1]

Columns and labels:
[1] = Drug degradation in CHO cells expressing human AT1 receptor at 50 uM after 2 hrs by reversed-phase HPLC analysis; assay type: ADME, cell-based, Cricetulus griseus; details: chinese hamster, read-out: Drug degradation
Outline: (§1)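 Stability tested under binding-assay conditions for up to 6 h: AT1 ligands with CHO-hAT1 cells and NTSR1 ligands with HT-29 cells. Samples analysed by reversed-phase HPLC chromatography.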

[2] = target: T1, Type-1 angiotensin II receptor (Homo sapiens, UniProt P30556); test: Displacement of [3H]-Asp-{Nomega-[N-(4-propanoylaminobutyl)aminocarbonyl]}Arg-ValTyr-Ile-His-Pro-Phe-OH Tris(hydrotrifluoroacetate) from human AT1 receptor transfected in CHO cells co-expressing Galpha16-mtAEQ after 2 hrs by liquid scintillation counting; assay type: cell-based
T1 sequence (P30556 whole entry): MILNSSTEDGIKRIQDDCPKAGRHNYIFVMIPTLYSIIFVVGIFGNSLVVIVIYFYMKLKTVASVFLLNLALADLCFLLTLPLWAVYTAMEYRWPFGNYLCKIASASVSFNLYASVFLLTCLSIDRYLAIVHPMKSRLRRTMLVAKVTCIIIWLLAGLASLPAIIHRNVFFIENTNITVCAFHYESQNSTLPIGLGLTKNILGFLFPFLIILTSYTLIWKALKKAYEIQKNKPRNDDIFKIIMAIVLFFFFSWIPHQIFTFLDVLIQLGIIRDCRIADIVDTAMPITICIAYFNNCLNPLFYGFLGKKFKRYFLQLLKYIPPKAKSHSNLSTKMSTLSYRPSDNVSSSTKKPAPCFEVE

[3] = Chemical stability of compound at 200 uM at pH 7 at 21 degC after 24 to 48 hrs by reversed-phase HPLC analysis; assay type: physicochemical; details: buffer, pH 7, 200 µM
Outline: (§2)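 Peptide incubated in phosphate buffer (PBS), pH 7.0, 21 °C, for 24 or 48 h. Remaining intact peptide assessed by reversed-phase HPLC chromatograms.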

[4] = target: T1, Type-1 angiotensin II receptor; test: Agonist activity at human AT1 receptor transfected in CHO cells co-expressing Galpha16-mtAEQ assessed as induction of intracellular Ca2+ mobilization by bioluminescence assay; assay type: functional, cell-based
[5] = target: T2, Neurotensin receptor type 1 (Homo sapiens, UniProt P30989); test: Displacement of [3H]-{Nomega-[N-(4-propanoylaminobutyl)aminocarbonyl]}Arg-Arg-ProTyr-Ile-Leu-OH Tris(hydrotrifluoroacetate) from NTSR1 in human HT-29 cells after 2 hrs by liquid scintillation counting; assay type: cell-based
[6] = target: Neuropeptide FF receptor 2 (Homo sapiens, UniProt Q9Y5X5); test: Displacement of [3H]EYE from human NPFF2 receptor expressed in CHO cell membranes after 1 hr by liquid scintillation spectrophotometric counting
[7] = target: Neurotensin receptor type 2 (Homo sapiens, UniProt O95665); test: Displacement of [3H]NT(8 to 13 residues) from human NTSR2 expressed in HEK293 cell membranes
[8] = target: T2, Neurotensin receptor type 1; test: Displacement of [3H]-{Nomega-[N-(4-propanoylaminobutyl)aminocarbonyl]}Arg-Arg-ProTyr-Ile-Leu-OH Tris(hydrotrifluoroacetate) from human NTSR1 transfected in CHO cells co-expressing Galpha16-mtAEQ after 2 hrs by liquid scintillation counting; assay type: cell-based
[9] = target: T2, Neurotensin receptor type 1; test: Agonist activity at NTSR1 in human HT-29 cells assessed as induction of intracellular Ca2+ mobilization by fura-2 dye-based spectrofluorimetric analysis; assay type: functional, cell-based
[10] = Chemical stability of compound at 150 uM at pH 7 at 21 degC after 24 to 48 hrs by reversed-phase HPLC analysis; assay type: physicochemical; details: buffer, pH 7, 150 µM
Outline: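 Peptide incubated in phosphate buffer (PBS), pH 7.0, 21 °C, for 24 or 48 h. Remaining intact peptide assessed from reversed-phase HPLC chromatograms.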

[11] = target: Neuropeptide Y receptor type 4 (Homo sapiens, UniProt P50391); test: Displacement of S0586[K4]hpp from human NPY4 receptor expressed in CHO cells co-expressing Gqi5-mtAEQ by flow cytometric analysis; assay type: cell-based
[12] = Drug degradation in human HT-29 cells at 50 uM after 2 hrs by reversed-phase HPLC analysis; assay type: ADME, cell-based; details: read-out: Drug degradation; outline: as §1
[13] = Chemical stability of compound at 120 uM at pH 7 at 21 degC after 24 to 48 hrs by reversed-phase HPLC analysis; assay type: physicochemical; details: buffer, pH 7, 120 µM; outline: as §2

T2 sequence (P30989 whole entry): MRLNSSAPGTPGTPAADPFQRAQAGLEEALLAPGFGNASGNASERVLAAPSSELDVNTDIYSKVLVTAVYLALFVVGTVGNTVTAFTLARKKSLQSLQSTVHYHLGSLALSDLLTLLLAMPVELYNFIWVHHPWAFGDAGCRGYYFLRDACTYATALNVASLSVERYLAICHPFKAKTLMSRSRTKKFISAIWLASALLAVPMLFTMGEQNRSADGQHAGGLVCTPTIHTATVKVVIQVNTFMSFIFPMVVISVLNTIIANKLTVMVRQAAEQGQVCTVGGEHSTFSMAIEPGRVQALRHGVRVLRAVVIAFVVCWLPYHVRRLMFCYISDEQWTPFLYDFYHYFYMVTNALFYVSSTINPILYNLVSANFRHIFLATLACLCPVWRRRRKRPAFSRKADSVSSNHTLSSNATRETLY
Sequence of Neuropeptide Y receptor type 4 (P50391 whole entry): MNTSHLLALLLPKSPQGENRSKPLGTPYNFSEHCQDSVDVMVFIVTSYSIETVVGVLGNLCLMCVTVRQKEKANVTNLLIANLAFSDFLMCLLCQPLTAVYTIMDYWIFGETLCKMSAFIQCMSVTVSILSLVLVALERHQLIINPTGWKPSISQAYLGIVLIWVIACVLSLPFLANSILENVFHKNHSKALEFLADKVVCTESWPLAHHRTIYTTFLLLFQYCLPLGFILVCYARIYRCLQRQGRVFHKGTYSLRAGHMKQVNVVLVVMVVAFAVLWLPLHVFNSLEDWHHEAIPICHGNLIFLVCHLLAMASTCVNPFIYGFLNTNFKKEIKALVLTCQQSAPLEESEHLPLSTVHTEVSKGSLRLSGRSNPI
Sequence of Neuropeptide FF receptor 2 (Q9Y5X5 whole entry, the tested form may be a part): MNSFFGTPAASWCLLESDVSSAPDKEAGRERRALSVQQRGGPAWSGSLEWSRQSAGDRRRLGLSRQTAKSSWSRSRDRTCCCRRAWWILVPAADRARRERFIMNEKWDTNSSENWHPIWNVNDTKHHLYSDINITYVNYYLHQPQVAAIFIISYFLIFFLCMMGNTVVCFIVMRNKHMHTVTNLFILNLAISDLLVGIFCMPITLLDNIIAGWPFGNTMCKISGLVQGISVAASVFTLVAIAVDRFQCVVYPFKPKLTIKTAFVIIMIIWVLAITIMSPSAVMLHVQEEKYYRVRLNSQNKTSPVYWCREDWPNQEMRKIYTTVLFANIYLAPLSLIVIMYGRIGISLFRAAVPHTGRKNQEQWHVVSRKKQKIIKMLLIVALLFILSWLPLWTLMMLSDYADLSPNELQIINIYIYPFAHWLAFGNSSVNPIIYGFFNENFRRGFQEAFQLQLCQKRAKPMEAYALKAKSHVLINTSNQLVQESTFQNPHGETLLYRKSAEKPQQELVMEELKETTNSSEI
Sequence of Neurotensin receptor type 2 (O95665 whole entry, the tested form may be a part): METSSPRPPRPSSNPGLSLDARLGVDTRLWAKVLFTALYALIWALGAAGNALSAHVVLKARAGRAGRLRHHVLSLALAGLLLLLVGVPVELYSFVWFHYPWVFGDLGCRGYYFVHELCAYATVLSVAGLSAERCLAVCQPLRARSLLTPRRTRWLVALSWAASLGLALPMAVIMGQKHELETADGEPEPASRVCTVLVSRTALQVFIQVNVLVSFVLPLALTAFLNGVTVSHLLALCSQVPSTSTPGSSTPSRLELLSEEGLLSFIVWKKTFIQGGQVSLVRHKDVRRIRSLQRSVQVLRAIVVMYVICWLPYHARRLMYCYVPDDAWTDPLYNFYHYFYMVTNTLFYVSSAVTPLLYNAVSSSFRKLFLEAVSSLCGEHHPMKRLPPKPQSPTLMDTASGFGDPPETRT

CCC(=O)NCCOCCOCCNC(=O)/N=C(\N)NCCC[C@H](NC(=O)[C@@H](N)CC(=O)O)C(=O)N[C@H](C(=O)N[C@@H](Cc1ccc(O)cc1)C(=O)N[C@H](C(=O)N[C@@H](Cc1cnc[nH]1)C(=O)N1CCC[C@H]1C(=O)N[C@@H](Cc1ccccc1)C(=O)O)[C@@H](C)CC)C(C)C
metabolised at 2 h, 50 µM [1]: < 5.5%

CC[C@H](C)[C@H](NC(=O)[C@H](Cc1ccc(O)cc1)NC(=O)[C@@H](NC(=O)[C@H](CCCN/C(N)=N/C(=O)NCCCCN)NC(=O)[C@@H](N)CC(=O)O)C(C)C)C(=O)N[C@@H](Cc1cnc[nH]1)C(=O)N1CCC[C@H]1C(=O)N[C@@H](Cc1ccccc1)C(=O)O.O=C(O)C(F)(F)F.O=C(O)C(F)(F)F.O=C(O)C(F)(F)F.O=C(O)C(F)(F)F (H-D[X2]VYIHPF-OH)
pIC50 [2]: 8.21
pKi [2]: 8.68
Stability [3]: Stable
pEC50 [4]: 8.85

CC[C@H](C)[C@H](NC(=O)[C@H](Cc1ccc(O)cc1)NC(=O)[C@@H]1CCCN1C(=O)[C@H](CCCNC(=N)N)NC(=O)[C@@H](N)CCCN/C(N)=N/C(=O)NCCOCCOCCN)C(=O)N[C@@H](CC(C)C)C(=O)O (H-[X3]RPYIL-OH)
pKi [5]: 9.59

CCC(=O)NCCCCNC(=O)/N=C(/N)NCCC[C@H](NC(=O)[C@H](CCC(N)=O)NC(=O)[C@@H]1CCCN1C(=O)[C@H](C)NC(=O)[C@H](C)NC(=O)[C@H](CC(C)C)NC(=O)[C@H](CO)NC(=O)[C@H](Cc1c[nH]c2ccccc12)NC(=O)[C@H](Cc1ccc(O)cc1)NC(=O)[C@@H](N)CCC(=O)O)C(=O)N[C@@H](Cc1ccccc1)C(N)=O.O=C(O)C(F)(F)F.O=C(O)C(F)(F)F (H-EYWSLAAPQ[X6]F-NH2)
Stability [3]: Stable
pKi [6]: 7.39

CC[C@H](C)[C@H](NC(=O)[C@H](Cc1ccc(O)cc1)NC(=O)[C@@H]1CCCN1C(=O)[C@H](CCCNC(=N)N)NC(=O)[C@@H](N)CCCN/C(N)=N/C(=O)NCCCCN)C(=O)N[C@@H](CC(C)C)C(=O)O.O=C(O)C(F)(F)F.O=C(O)C(F)(F)F.O=C(O)C(F)(F)F.O=C(O)C(F)(F)F (H-[X2]RPYIL-OH)
pKi [7]: 9.13
Stability [3]: Stable
pKi [8]: 9.16
pIC50 [5]: 8.87
pKi [5]: 9.33
pEC50 ([9]; read-out: EC50): 8.77
EC50 ([9]; read-out: pEC50 (converted)): 1.55 nM

CC(C)C[C@H](NC(=O)[C@H](CO)NC(=O)[C@H](Cc1c[nH]c2ccccc12)NC(=O)[C@H](Cc1ccc(O)cc1)NC(=O)[C@@H](N)CCC(=O)O)C(=O)N[C@@H](C)C(=O)N[C@@H](C)C(=O)N1CCC[C@H]1C(=O)N[C@@H](CCC(N)=O)C(=O)N[C@@H](CCCN/C(N)=N\C(=O)NCCCCN)C(=O)N[C@@H](Cc1ccccc1)C(N)=O.O=C(O)C(F)(F)F.O=C(O)C(F)(F)F.O=C(O)C(F)(F)F (H-EYWSLAAPQ[X7]F-NH2)
Stability [3]: Stable
pKi [6]: 7.57

CC[C@H](C)[C@H](NC(=O)[C@H](Cc1ccc(O)cc1)NC(=O)[C@@H]1CCCN1C(=O)[C@H](CCCNC(=N)N)NC(=O)[C@@H](N)CCCN/C(N)=N/C(=O)NCCCCNC(=O)CCCCC[n+]1cc(S(=O)(=O)[O-])ccc1/C=C/c1cc2ccc(N(CC)CC)cc2oc1=O)C(=O)N[C@@H](CC(C)C)C(=O)O.O=C(O)C(F)(F)F.O=C(O)C(F)(F)F.O=C(O)C(F)(F)F
Stability [10]: Stable

CC(C)C[C@H](NC(=O)[C@H](CCCNC(=N)N)NC(=O)[C@H](Cc1ccc(O)cc1)NC(=O)CCCCCCC(=O)N[C@@H](Cc1ccc(O)cc1)C(=O)N[C@@H](CCCNC(=N)N)C(=O)N[C@@H](CC(C)C)C(=O)N[C@@H](CCCNC(=N)N)C(=O)N[C@@H](Cc1ccc(O)cc1)C(N)=O)C(=O)N[C@@H](CCCNC(=N)N)C(=O)N[C@@H](Cc1ccc(O)cc1)C(N)=O (I: YRLRY-NH2 / II: YRLRY-NH2; linker I:N-II:N via Suberoyl)
pKi [11]: 8.13

CC[C@H](C)[C@H](NC(=O)[C@H](Cc1ccc(O)cc1)NC(=O)[C@@H]1CCCN1C(=O)[C@H](CCCN/C(N)=N\C(=O)NCCOCCOCCN)NC(=O)[C@@H](N)CCCNC(=N)N)C(=O)N[C@@H](CC(C)C)C(=O)O (H-R[X4]PYIL-OH)
pKi [5]: 9.44

CCC(=O)NCCOCCOCCNC(=O)/N=C(\N)NCCC[C@H](N)C(=O)N[C@@H](CCCNC(=N)N)C(=O)N1CCC[C@H]1C(=O)N[C@@H](Cc1ccc(O)cc1)C(=O)N[C@H](C(=O)N[C@@H](CC(C)C)C(=O)O)[C@@H](C)CC
metabolised at 2 h, 50 µM [12]: < 5.5%

CC[C@H](C)[C@H](NC(=O)[C@H](Cc1ccc(O)cc1)NC(=O)[C@@H]1CCCN1C(=O)[C@H](CCCNC(=N)N)NC(=O)[C@@H](N)CCCNC(=N)N)C(=O)N[C@@H](CC(C)C)C(=O)O
metabolised at 2 h, 50 µM [12]: < 5.5%

CCC(=O)NCCCCNC(=O)/N=C(\N)NCCC[C@H](NC(=O)[C@H](Cc1ccc(O)cc1)NC(=O)CCCCCCC(=O)N[C@@H](Cc1ccc(O)cc1)C(=O)N[C@@H](CCCNC(=N)N)C(=O)N[C@@H](CC(C)C)C(=O)N[C@@H](CCCNC(=N)N)C(=O)N[C@@H](Cc1ccc(O)cc1)C(N)=O)C(=O)N[C@@H](CC(C)C)C(=O)N[C@@H](CCCNC(=N)N)C(=O)N[C@@H](Cc1ccc(O)cc1)C(N)=O (I: Y[X1]LRY-NH2 / II: YRLRY-NH2; linker I:N-II:N via Suberoyl)
pKi [11]: 8.44

CC[C@H](C)[C@H](NC(=O)[C@H](Cc1ccc(O)cc1)NC(=O)[C@@H](NC(=O)[C@H](CCCN/C(N)=N/C(=O)NCCCCNC(=O)CCCCCN1\C(=C/C=C/C=C/C2=[N+](C)c3ccccc3C2(C)C)C(C)(C)c2ccccc21)NC(=O)[C@@H](N)CC(=O)O)C(C)C)C(=O)N[C@@H](Cc1cnc[nH]1)C(=O)N1CCC[C@H]1C(=O)N[C@@H](Cc1ccccc1)C(=O)O.O=C(O)C(F)(F)F.O=C(O)C(F)(F)F.O=C(O)C(F)(F)F.O=C(O)C(F)(F)F.[Br-]
Stability [13]: Stable

COc1cccc(OC)c1-c1cc(C(=O)NC2(C(=O)O)C3CC4CC(C3)CC2C4)nn1-c1ccc(C(=O)N(C)CCCN(C)C)cc1C(C)C (stereo unspecified)
pIC50 [5]: 8.50
pKi [5]: 8.96

CC[C@H](C)[C@H](NC(=O)[C@H](Cc1ccc(O)cc1)NC(=O)[C@@H](NC(=O)[C@H](CCCN/C(N)=N/C(=O)NCCCCNC(=O)CCCCC[n+]1cc(S(=O)(=O)[O-])ccc1/C=C/c1cc2ccc(N(CC)CC)cc2oc1=O)NC(=O)[C@@H](N)CC(=O)O)C(C)C)C(=O)N[C@@H](Cc1cnc[nH]1)C(=O)N1CCC[C@H]1C(=O)N[C@@H](Cc1ccccc1)C(=O)O.O=C(O)C(F)(F)F.O=C(O)C(F)(F)F.O=C(O)C(F)(F)F
Stability [13]: Stable

CC(C)C[C@H](NC(=O)[C@H](CCCNC(=N)N)NC(=O)[C@H](Cc1ccc(O)cc1)NC(=O)CCCCCCC(=O)N[C@@H](Cc1ccc(O)cc1)C(=O)N[C@@H](CCCN/C(N)=N/C(=O)NCCCCN)C(=O)N[C@@H](CC(C)C)C(=O)N[C@@H](CCCNC(=N)N)C(=O)N[C@@H](Cc1ccc(O)cc1)C(N)=O)C(=O)N[C@@H](CCCNC(=N)N)C(=O)N[C@@H](Cc1ccc(O)cc1)C(N)=O (I: Y[X2]LRY-NH2 / II: YRLRY-NH2; linker I:N-II:N via Suberoyl)
pKi [11]: 8.82

CC[C@H](C)[C@H](NC(=O)[C@H](Cc1ccc(O)cc1)NC(=O)[C@@H](NC(=O)[C@H](CCCN/C(N)=N/C(=O)NCCOCCOCCN)NC(=O)[C@@H](N)CC(=O)O)C(C)C)C(=O)N[C@@H](Cc1cnc[nH]1)C(=O)N1CCC[C@H]1C(=O)N[C@@H](Cc1ccccc1)C(=O)O.O=C(O)C(F)(F)F.O=C(O)C(F)(F)F.O=C(O)C(F)(F)F.O=C(O)C(F)(F)F (H-D[X3]VYIHPF-OH)
pKi [2]: 8.55
Stability [3]: Stable
pEC50 [4]: 8.68
